The sample as a whole holds a higher share of hits than the screen did.
INS promoter act = TRM-6 insulin promoter activation; TRM-6 cells (human fetal islet line), insulin promoter eGFP reporter, imaging; plate-scaled: unstimulated 0, stimulated control 100; activation, % at 2 µM; 130,000 tested, 0.81% active;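 active = activation at 2 µM above a set limit, confirmed on inspection of the cell images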;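 also: share of cells whose green reporter signal exceeds an intensity cutoff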
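System – TRM-6 insulin promoter–eGFP reporter cells · Probe or stimulus – 0.75 µM tamoxifen as reporter inducer · Dosing – single-point 2 µM compound dose · Incubation – tamoxifen pre-incubation 15 h overnight, then compound exposure 48 h at 37 °C · Measured by – fixed-cell fluorescence microscopy, eGFP plus Hoechst · Evaluation – percent GFP-positive cells normalized to per-plate controls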
Each line names hits and unclear results; the compound was inactive in the other large screens; [ ] = dose if it differs, or a comment.

O=C1CCCCCC1C1(O)C(=O)Nc2ccccc21 (centres undefined)	none
O=C(COC(=O)CC12CC3CC(CC(C3)C1)C2)Nc1cccnc1Cl	none
CN(CCc1cnn(C)c1)Cc1cn[nH]c1-c1ccc(-c2ccccc2)cc1	none
Cc1ccc(C(=O)OCn2ncc(Cl)c(Cl)c2=O)cc1	INS promoter act 194
COc1cc([N+](=O)[O-])cc2sc(NC(=O)c3c(F)cccc3F)nc12	none
O=C(CSc1ccc(Cl)cc1)Nc1ccc(-c2nc3ccccc3[nH]2)cc1	none
Cc1cccc2cc(-c3ccccc3)c(-c3ccccc3)c[n+]12	none
Cc1ccc(N(C)C(=O)N2CCN(S(=O)(=O)c3ccc(C)c(C)c3)CC2)cc1	none
Cc1cc(=O)oc2cc(OCC(=O)OCC(=O)Nc3c(C)n(C)n(-c4ccccc4)c3=O)ccc12	none
COC(=O)c1ccccc1NC(=O)CSc1nnc(-c2cccnc2)n1N	none
Cc1ccc(C)c(N(CC(=O)NN=C2CCN(C)CC2)S(=O)(=O)c2ccccc2)c1	none
O=C1OC(c2ccc(F)cc2)=C/C1=C\c1ccc([N+](=O)[O-])o1	none
CCN(CC)c1nc2ccccc2nc1-n1nc(C)cc1C	none
CCCCN(CC)CCCNC(=O)C1CCN(c2ncnc3c2sc2cccc(F)c23)CC1	none
O=C(c1ccncc1)N1CCN(C(=O)c2cccs2)CC1	none
CSC1=NCCN1C(=O)Cc1ccc(-c2ccccc2)cc1	none
Cc1c(NS(=O)(=O)N2CCCCC2)c(=O)n(-c2ccccc2)n1C	none
CC(C)OP(=O)(c1ccc(N(C)C)cc1)C(O)c1ccncc1 (centres undefined)	none
CCn1c(SCC(=O)Nc2ccc(S(=O)(=O)Nc3ccccn3)cc2)nnc1-c1ccncc1	INS promoter act 569
O=C(NCc1cccnc1)c1cccn1-c1ncc(C(F)(F)F)cc1Cl	none
Cc1ccc(/C=C/C(=O)NC2CCCCCCC2)o1	none
O=C(Nc1ccccc1)c1ccc[nH]1	none
CCOC(=O)C(NC(=O)c1ccccc1)(OCc1ccc(F)cc1)C(F)(F)F (centres undefined)	none
CN(C)S(=O)(=O)c1ccc2oc(SCC(N)=O)nc2c1	none
CCN(CC)C(=O)CSc1nnc(COc2cccc(C)c2)n1C	none
Cc1cccc(OCC(O)CNC(=O)c2ccccc2C(=O)O)c1 (centres undefined)	none
CCOC(=O)c1c(-c2ccncc2)csc1N	INS promoter act 460
O=[N+]([O-])c1ccc(N2CCN(c3ccc(Cl)nn3)CC2)cc1NC1CC1	none
S=c1[nH]nc(COc2ccc3ccccc3c2)o1	none
COc1ccc(Nc2nc(NC(C)(C)C)nc(N3CCOCC3)n2)c(OC)c1	none
CCN(CC)S(=O)(=O)c1cccc(-c2n[nH]c(=S)n2/N=C/c2ccc(Br)cc2)c1	INS promoter act 438.5
Cc1cc(NC(=O)c2ccc(Cl)cc2)no1	none
CC(=O)NC(Cc1ccc(C)cc1)C(=O)NC1CCN(c2ncccc2[N+](=O)[O-])CC1 (centres undefined)	none
CC(=O)C1=C(O)C(=O)N(CCCn2ccnc2)C1c1ccc(Br)cc1 (centres undefined)	INS promoter act 346.7
CN1CC=C2C(C#N)=C(N)C(C#N)(C#N)[C@H](c3cccc(Cl)c3)C2C1 (some centres undefined)	none
COc1ccc(S(=O)(=O)N2CC(O)CC2C(=O)OCc2nc3sc(C)c(C)c3c(=O)[nH]2)cc1 (centres undefined)	none
Cc1cc(C)nc(SCc2nnc(SCC(N)=O)o2)n1	none
CC(C)OC(=O)CCNc1n[nH]c(=O)[nH]c1=O	INS promoter act 543
COc1ccc(Cn2nnnc2CN2CCC(O)(c3ccc(F)cc3)CC2)cc1	none
c1ccc(CC2CCN(C3=Nc4cccc5cccc3c45)CC2)cc1	INS promoter act 82.9
CCOC(=O)C1=C(C)Nc2ccccc2N=C1NC(=O)Cc1ccc(Br)cc1	INS promoter act 223
CCCCc1ccc(C2C(C#N)=C(N)SC(N)=C2C#N)s1	INS promoter act 275.0
Cc1cccc(C)c1NC(=O)COc1ccc2c(C)c(Cc3ccccc3)c(=O)oc2c1	none
CCCCOc1ccccc1C1C(C(N)=O)=C(C)Nc2nnnn21 (centres undefined)	INS promoter act 493
CC(=O)Nc1ccc(NC(=O)CCSCCc2ccccn2)cc1	none
CC(=O)c1ccc(Oc2nc(-c3cccnc3)nc3ccccc23)cc1	none
C=CCOc1c(Br)cc(/C=N/Nc2ccc(C(=O)O)cc2)cc1OCC	none
O=C(Nc1ccccc1C(=O)NCc1cccnc1)c1ccc(Cl)cc1Cl	none
Cc1ccc(S(=O)(=O)Nc2cc(C(C)C)c(O)cc2C)cc1	none
Cc1ccccc1OCC(=O)Nc1cccc2nsnc12	none
O=C(NCCc1ccc(Cl)cc1)/C(=C/c1cccnc1)NC(=O)c1ccccc1	none
CCOC(=O)C1=C(CSc2nc(C)cc(C)c2C#N)OC(N)=C(C#N)C1c1ccccc1 (centres undefined)	none
C=C(C)CN1CCN(c2ccc(N3C(=O)CCCC3=O)cc2[N+](=O)[O-])CC1	none
O=C(CSc1nc2ccsc2c(=O)n1Cc1ccc(C(=O)O)cc1)NCC1CCCO1 (centres undefined)	none
CCC(=O)N1CCN(c2nc(-c3ccc(Cl)cc3)cs2)CC1	INS promoter act 464.3
Cc1ccc(S(=O)(=O)NCC2NCCc3ccccc32)cc1 (centres undefined)	none
O=C(CSc1nnc(CCCN2C(=O)c3cccc4cccc(c34)C2=O)n1-c1ccccc1)NCCCN1CCOCC1	none
CC(Oc1ccc(Cl)cc1Cl)C(=O)NC1CCSC1=O (centres undefined)	none
CC(=O)NC(C)C(=O)OCC(=O)c1ccc(-c2ccccc2)cc1 (centres undefined)	none
CCOC(=O)c1c(C)[nH]c(C(=O)COC(=O)C(C)N2C(=O)C3CCCCC3C2=O)c1C (centres undefined)	none
O=C(Nc1cccnc1)c1ccc(COc2ccccc2Cl)o1	none
CC(C)Oc1ccc(/C(O)=C2/C(=O)C(=O)N(CCN3CCOCC3)C2c2ccccc2)cc1 (centres undefined)	none
N#C/C(=C\c1cn(Cc2ccccc2F)c2ccccc12)C(=O)NCc1ccco1	none
NC(=O)C1(N2CCCCC2)CCN(Cc2ccccc2Cl)CC1	INS promoter act 456
Cc1ccc(Oc2ncnc(N)c2[N+](=O)[O-])cc1C	INS promoter act 312
CCc1ccc(OS(=O)(=O)c2cn(C)c(=O)n(C)c2=O)cc1	none
COc1ccc(-n2c(Cn3c(=O)sc4ccccc43)nnc2SC)cc1	none
OCc1nc2ccccc2n1CC(O)Cn1ccc2ccccc21 (centres undefined)	INS promoter act 90.9
O=C(c1cccc(C(F)(F)F)c1)C1CCCN(Cc2cccn2-c2ccccn2)C1 (centres undefined)	none
CCCCn1c(SCC(=O)NNC(=O)c2ccco2)nnc1-c1ccco1	none
O=C(CCN1C(=O)c2cccc([N+](=O)[O-])c2C1=O)Nc1nccs1	none
O=C(NCC1(c2ccccc2)CCCC1)c1cccc(Br)c1	none
CCOC(=O)c1cc2ccc(OC)cc2oc1=O	none
COC(=O)C1=C(C)N(CCc2c[nH]c3ccccc23)C(=O)/C1=C\N(C)C	INS promoter act 408.6
Cn1c(SCC(=O)NCc2ccco2)nnc1-c1ccccc1	INS promoter act 437.1
O=C(CSc1ccc(-c2ccccn2)nn1)NCc1ccccc1	none
CC(=O)N1C(=S)NC(=O)/C1=C1/C(=O)N(CC(=O)Nc2cccc(C)c2)c2ccccc21	INS promoter act 108.0
CN=C(Nc1ccc(Cl)cc1)c1ccc(C(F)(F)F)cc1	none
Cn1nnc2cc(C(=O)NCc3ccco3)ccc21	none

Assay outcomes as filed in PubChem BioAssay.
